Columns and labels:
Cavia porcellus [1] = organism: Cavia porcellus; settings: 10 nM
Cavia porcellus [2] = organism: Cavia porcellus; assay: Inhibition of CaCl2-induced contraction in potassium-depolarized guinea pig ileal smooth muscle at 10 uM; format: functional
In short: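 Guinea-pig ileum segments (2.5 cm) in high-K+ (45 mM KCl), Ca-free Krebs at 37 °C, gassed 95% O2/5% CO2, 1.5 g resting tension, isometric recording. CaCl2 raised bath Ca to 2.5 mM to give a sustained contracture. Compound at 1×10^-5 M in 0.5% DMSO/water added once contraction stabilised. Nifedipine 1×10^-8 M was the positive control. Mean ± SEM, n = animals.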

[3] = Inhibition of CaCl2-induced contraction in potassium depolarized-guinea pig ileal smooth muscle; format: functional, Cavia porcellus

Row | SMILES | inhibition (Cavia porcellus [2]) [%] | EC50 [3] [µM] | further results
1 | COC(=O)C1=C(C)NC(C)=C(C(=O)OC)C1c1ccccc1[N+](=O)[O-] | – | – | inhibition (Cavia porcellus [1]): 48.1%
2 | C=CCN(C1=CC(=O)c2ccccc21)C1CCc2ccccc21 (racemic) | 20.9 | – | –
3 | CC(=O)N(C1=CC(=O)c2ccccc21)C1CCc2ccccc21 (racemic) | 18.3 | – | –
4 | O=C1C=C(NC2CCc3ccccc32)c2ccccc21 (racemic) | 30 | – | –
5 | Cc1c(O)c2c(c(C)c1CCO)C(=O)C(C)(C)C2 [ONITIN] | – | 100 | –
6 | Cc1c(O)c2c(c(C)c1CCO)C(=O)C(C)(O)C2 (stereo unspecified) [ONITISIN] | – | 2000 | –
